Measurements published in publication PMC2999657 (Biochemistry, 2010).

How the values were obtained:
[1] = target: T1, P99 β-lactamase (Enterobacter cloacae, UniProt P05364); assay: P99 β-lactamase activity with time after incubation with compound; type: biochemical; conditions: enzyme 0.25 μM, compound 100 μM
[2] = target: class C P99 β-lactamase (Enterobacter cloacae, UniProt P05364); type: biochemical; conditions: steady state turnover by P99 β-lactamase, 20 mM MOPS pH 7.5, 25 °C
[3] = target: class D OXA-1 β-lactamase (Escherichia coli, UniProt P13661); assay: OXA-1 β-lactamase hydrolysis and inhibition; type: biochemical
class D OXA-1 β-lactamase, sequence (P13661 26-276): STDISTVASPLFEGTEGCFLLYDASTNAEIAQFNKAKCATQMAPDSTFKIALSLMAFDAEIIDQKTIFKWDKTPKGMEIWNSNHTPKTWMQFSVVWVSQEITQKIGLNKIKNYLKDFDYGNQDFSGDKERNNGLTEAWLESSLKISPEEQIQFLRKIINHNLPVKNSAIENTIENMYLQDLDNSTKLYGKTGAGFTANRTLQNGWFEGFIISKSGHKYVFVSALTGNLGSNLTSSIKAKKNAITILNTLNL

[4] = target: T1, P99 β-lactamase; type: biochemical; conditions: pH range 6.0–9.5, 25 °C, ionic strength 1.0
[5] = pKa determination by spectrophotometric titration; type: physicochemical; conditions: spectrophotometric titration at 233 nm, 25 °C, ionic strength 1.0
[6] = Spontaneous hydrolysis in neutral aqueous buffer; type: physicochemical; conditions: pH 7.5, 25 °C
In short: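 Test compounds were diluted from concentrated acetonitrile stocks to ≤5% acetonitrile in 20 mM MOPS, pH 7.5, at 25 °C, and their hydrolysis without enzyme was followed by UV-vis. Full progress curves were fit to a pseudo-first-order equation by nonlinear least squares, and triplicate rate constants were averaged. The clavulanic acid reference (85 μM) was run in 25 mM MOPS, pH 7.5, at 25 °C, read at 260 nm.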

[7] = target: Actinomadura R39 DD-peptidase (Actinomadura sp., UniProt P39045); assay: Hydrolysis in the presence of R39 DD-peptidase; type: biochemical
Actinomadura R39 DD-peptidase, sequence (P39045 50-538): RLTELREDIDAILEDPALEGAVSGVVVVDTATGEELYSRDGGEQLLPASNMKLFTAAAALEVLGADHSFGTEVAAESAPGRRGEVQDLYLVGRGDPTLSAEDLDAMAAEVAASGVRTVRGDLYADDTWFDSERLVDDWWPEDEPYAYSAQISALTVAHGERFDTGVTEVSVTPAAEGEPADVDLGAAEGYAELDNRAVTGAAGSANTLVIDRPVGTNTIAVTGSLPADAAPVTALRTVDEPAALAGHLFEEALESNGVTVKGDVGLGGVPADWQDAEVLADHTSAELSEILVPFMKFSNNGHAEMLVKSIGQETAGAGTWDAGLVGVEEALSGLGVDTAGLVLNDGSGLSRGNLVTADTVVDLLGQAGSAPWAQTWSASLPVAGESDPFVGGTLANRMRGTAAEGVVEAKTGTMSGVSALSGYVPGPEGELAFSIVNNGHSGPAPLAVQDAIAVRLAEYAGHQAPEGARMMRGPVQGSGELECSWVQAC

[8] = target: Streptomyces R61 DD-peptidase (Streptomyces sp., UniProt P15555); assay: Hydrolysis in the presence of R61 DD-peptidase; type: biochemical; conditions: enzyme 0.5 μM
Streptomyces R61 DD-peptidase, sequence (P15555 32-406): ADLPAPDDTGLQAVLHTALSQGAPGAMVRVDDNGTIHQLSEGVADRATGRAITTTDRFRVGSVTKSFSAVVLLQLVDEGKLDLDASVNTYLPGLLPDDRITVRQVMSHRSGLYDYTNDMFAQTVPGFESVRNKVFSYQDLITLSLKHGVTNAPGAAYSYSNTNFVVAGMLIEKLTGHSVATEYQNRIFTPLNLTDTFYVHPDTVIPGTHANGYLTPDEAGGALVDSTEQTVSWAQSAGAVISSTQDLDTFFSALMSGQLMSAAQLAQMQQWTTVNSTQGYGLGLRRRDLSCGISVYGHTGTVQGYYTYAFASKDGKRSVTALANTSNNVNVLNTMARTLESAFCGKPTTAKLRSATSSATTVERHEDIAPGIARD

[9] = target: class C ampC β-lactamase (Escherichia coli, UniProt P00811); assay: ampC β-lactamase substrate activity; type: biochemical
class C ampC β-lactamase, sequence (P00811 20-377): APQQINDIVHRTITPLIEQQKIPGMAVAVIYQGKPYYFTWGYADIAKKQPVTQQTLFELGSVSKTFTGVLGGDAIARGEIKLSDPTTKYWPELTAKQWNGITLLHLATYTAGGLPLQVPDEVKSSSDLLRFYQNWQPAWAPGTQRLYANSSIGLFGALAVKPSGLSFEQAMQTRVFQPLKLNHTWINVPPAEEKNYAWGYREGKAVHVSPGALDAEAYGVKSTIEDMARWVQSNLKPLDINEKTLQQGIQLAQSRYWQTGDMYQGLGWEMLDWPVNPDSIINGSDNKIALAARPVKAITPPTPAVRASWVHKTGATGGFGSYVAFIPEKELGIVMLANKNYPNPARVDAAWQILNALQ

[10] = in dioxane/water; cited from earlier work

class C P99 β-lactamase, sequence (P05364 21-381): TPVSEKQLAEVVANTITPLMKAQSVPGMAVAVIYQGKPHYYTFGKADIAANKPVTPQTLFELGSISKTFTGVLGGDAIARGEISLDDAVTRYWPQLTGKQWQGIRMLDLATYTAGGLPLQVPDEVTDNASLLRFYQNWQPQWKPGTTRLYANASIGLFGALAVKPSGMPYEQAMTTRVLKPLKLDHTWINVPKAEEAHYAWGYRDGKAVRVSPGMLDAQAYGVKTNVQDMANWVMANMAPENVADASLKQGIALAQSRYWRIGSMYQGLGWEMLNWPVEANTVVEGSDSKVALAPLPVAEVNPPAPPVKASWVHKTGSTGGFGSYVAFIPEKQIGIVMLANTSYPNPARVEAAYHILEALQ
T1 sequence (P05364 21-381): as above

## N-(Benzyloxycarbonyl)-O-(1-D-carboxy-ethoxycarbonyl)hydroxylamine [2 (R = CH2Ph, R′=Me)]
[1]
  enzyme activity against cephalothin with time after mixing: initial loss of enzyme activity, measured against the good substrate, cephalothin, followed by a slower restoration of activity

## O=C(NOC(=O)C(O)Cc1ccccc1)OCc1ccccc1 (stereo not shown) [Compound 8, N-(Benzyloxycarbonyl)-O-(2-hydroxy-3-phenylpropanoyl)hydroxylamine]
[2]
  Km: 340 ± 60 µM

## O=C(NOC(=O)C(O)Cc1ccccc1)OCc1ccccc1 (stereo not shown) [Compound 7, N-(Benzyloxycarbonyl)-O-(2-hydroxy-3-phenylpropanoyl)hydroxylamine]
[3]
  fast reversible or slow inhibition of the OXA-1 enzyme: no significant fast reversible or slow inhibition
[3]; 20 mM MOPS, 50 mM NaHCO3, 0.1 % gelatin, pH 7.5
  hydrolysis catalyzed by OXA-1: did not catalyze hydrolysis
[4]
  pKa for decreasing activity in pH-rate profile: 7.6 ± 0.2
[5]
  pKa (acidic NH proton): 7.58 ± 0.03
[6]; 20 mM MOPS
  ksp, rate constant of spontaneous hydrolysis: (8.2 ± 0.8) × 10^−5 s^−1
[7]
  substrate activity with R39 DD-peptidase: not substrates
[2]
  Km: 71 ± 10 µM
[8]
  substrate activity with R61 DD-peptidase: not substrates
[9]
  substrate activity with ampC β-lactamase: good substrate

## O=C(O)[C@H]1/C(=C/CO)O[C@@H]2CC(=O)N21 [clavulanic acid, reference compound]
[6]; 85 μM in 25 mM MOPS buffer, monitored at 260 nm
  spontaneous hydrolysis rate constant: 8e-05 s⁻¹

## O=[N+]([O-])c1ccc(O)cc1 [p-nitrophenol]
[10]
  pKa: 9.4
